In test [1] the test system is Plasmodium falciparum. In words: Antimalarial activity against chloroquine-resistant Plasmodium falciparum W2. Type of test: functional, organism-based. The method, boiled down: (§1)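 Parasites cultured in A-positive human erythrocytes in RPMI 1640 with 10% human serum, 25 mM Hepes, 25 mM NaHCO3, 37 °C, 10% O2/5% CO2/85% N2. Compounds dissolved in DMSO 1% in RPMI, twofold serial dilutions, final […]; 42 h incubation; [3H]hypoxanthine uptake read by scintillation after freeze-thaw lysis; IC50 by nonlinear regression of log-dose/response curves.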

The test system of test [2] is Plasmodium falciparum. Briefly: Antimalarial activity against chloroquine-sensitive Plasmodium falciparum 3D7. Type of test: functional, organism-based. The method, boiled down:
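Parasites kept in RPMI 1640 with 10% human serum, 25 mM Hepes, 25 mM NaHCO3, in A-positive human erythrocytes at 37 °C (10% O2, 5% CO2, 85% N2, 95% humidity). Twofold serial dilutions, final 0.01 to 200 µM, in 1% DMSO/RPMI; 42 h incubation. [3H]hypoxanthine uptake measured by scintillation after freeze-thaw lysis and filter harvest; IC50 by nonlinear regression of log-dose/response curves.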

Test [3] deals with Plasmodium falciparum. Briefly: Antimalarial activity against chloroquine-resistant Plasmodium falciparum FCR3. Type of test: functional, organism-based. The method, boiled down: as §1
Test [4] deals with Plasmodium falciparum. Briefly: Antimalarial activity against chloroquine-resistant Plasmodium falciparum Bre1. In kind it is functional, organism-based. The method, boiled down:
as §1

Test [5] concerns Plasmodium falciparum. In words: Antimalarial activity against Plasmodium falciparum W2 as food vacuole abnormality. In kind it is functional, organism-based.
Test [6] deals with T1, Falcipain 2 (Plasmodium falciparum, UniProt Q9N6S8).
T1 sequence (Q9N6S8 whole entry): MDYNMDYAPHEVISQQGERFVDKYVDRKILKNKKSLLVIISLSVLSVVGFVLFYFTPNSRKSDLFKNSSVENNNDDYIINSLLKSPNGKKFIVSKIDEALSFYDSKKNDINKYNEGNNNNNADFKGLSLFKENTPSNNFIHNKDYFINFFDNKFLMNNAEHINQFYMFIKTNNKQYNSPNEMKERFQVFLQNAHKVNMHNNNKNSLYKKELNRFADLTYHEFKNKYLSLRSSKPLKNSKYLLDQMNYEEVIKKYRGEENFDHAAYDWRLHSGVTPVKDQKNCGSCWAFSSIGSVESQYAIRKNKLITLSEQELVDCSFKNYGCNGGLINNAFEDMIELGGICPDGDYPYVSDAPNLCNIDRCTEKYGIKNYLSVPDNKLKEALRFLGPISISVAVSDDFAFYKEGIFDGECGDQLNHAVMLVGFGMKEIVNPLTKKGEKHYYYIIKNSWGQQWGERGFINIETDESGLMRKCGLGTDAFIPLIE
Briefly: Inhibition of Plasmodium falciparum W2 recombinant falcipain-2 activity.

Each structure is given as a SMILES string. pIC50: −log10 of the molar value. Activity calls are given as the source filed them. The rule behind the calls is not given here. A value given as a limit tells only on which side of the number the result lay.

As usually defined, the IC90 is the point of the concentration-response curve where the effect stands at 90%. A high value points to a need for much substance. One may read the pIC50 as −log10 of the IC50, conventionally taken in molar units.

Regarding `CCN(CC)CCCC(C)Nc1ccnc2cc(Cl)ccc12` (stereo not drawn) [CHLOROQUINE], the 90% effect concentration (IC90) turned out to be 992 nM in test [1], 41.7 nM in test [2], 1180 nM in test [3] and 722 nM in test [4].
Compound `C/C(=N\NC(=S)NCCNc1ccnc2cc(Cl)ccc12)c1ccc(Cl)c(Cl)c1` returned an IC90 in test [2] of 2400 nM. The result in test [5] was Active. The negative logarithm of the IC50 (pIC50) in test [6] was 5.35.
Take `C/C(=N\NC(=S)NCCCNc1ccnc2cc(Cl)ccc12)c1ccc(Br)cc1`: the 90% effect level in test [2] (IC90) was put at 25800 nM. Moreover, the pIC50 in test [6] is below 4.70.
In test [2], `C/C(=N\NC(=S)NCCNc1ccnc2cc(Cl)ccc12)c1ccc(Br)cc1` came in with an IC90 of 26300 nM. Besides, the pIC50 in test [6] is 4.89.
In turn, `C/C(=N\NC(=S)NCCCNc1ccnc2cc(Cl)ccc12)c1ccc(Cl)c(Cl)c1` returned a 90% effect concentration (IC90) in test [2] of 1400 nM. The pIC50 in test [6] was below 4.70.

The values are drawn from ChEMBL document CHEMBL1140574, “Design, synthesis, and antimalarial activity of structural chimeras of thiosemicarbazone and ferroquine analogues” (Bioorg Med Chem Lett, 2007).
